Columns and labels:
Mus musculus [1] = test: In Vivo detection of total AZT in Mice plasma after oral administration of 20 mg/kg after 1 hr; assay type: functional, organism-based; set-up: dose 20 mg/kg
In short: (§1)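 Male Swiss mice (18–20 g, six weeks old) given the test substance or vehicle ([…]) by gavage as a 3 mM solution (1.5 µmol/mouse). Aortic blood was collected into heparinized tubes at 0.5–48 h and centrifuged at 13000g for 10 min. Plasma was stored at -22 °C and analysed by HPLC. Three mice were used per time point, in triplicate. Values were not corrected for recovery.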

Mus musculus [2] = test: In Vivo detection in Mice plasma after oral administration of 20 mg/kg detected in the form of AZT 5`-P after 24 hr; assay type: functional, organism-based; set-up: dose 20 mg/kg
Mus musculus [3] = test: In Vivo detection in Mice plasma after oral administration of 20 mg/kg detected in the form of AZT 5`-P after 8 hr; assay type: functional, organism-based; set-up: dose 20 mg/kg
Mus musculus [4] = test: In Vivo detection in Mice plasma after oral administration of 20 mg/kg detected in the form of AZT 5`-P after 0.5 hr; assay type: functional, organism-based; set-up: dose 20 mg/kg
Mus musculus [5] = test: In Vivo detection in Mice plasma after oral administration of 20 mg/kg detected in the form of AZT after 1 hr; assay type: functional, organism-based; set-up: dose 20 mg/kg
Mus musculus [6] = test: In Vivo detection in Mice plasma after oral administration of 20 mg/kg detected in the form of AZT 5`-P after 1 hr; assay type: functional, organism-based; set-up: dose 20 mg/kg
Mus musculus [7] = test: In Vivo detection of total AZT in Mice plasma after oral administration of 20 mg/kg after 48 hr; assay type: functional, organism-based; set-up: dose 20 mg/kg; in short: as §1
Mus musculus [8] = test: In Vivo detection in Mice plasma after oral administration of 20 mg/kg detected in the form of AZT after 48 hr; assay type: functional, organism-based; set-up: dose 20 mg/kg
Mus musculus [9] = test: In Vivo detection in Mice plasma after oral administration of 20 mg/kg detected in the form of AZT after 8 hr; assay type: functional, organism-based; set-up: dose 20 mg/kg
Mus musculus [10] = species on record: Mus musculus; test: In Vitro detection by Gray and Whittaker method for % of internalization by comparing with external nucleoside of 2000 nM/g; assay type: functional
In short: (§2)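 Crude synaptosomes from three mouse brains were prepared by Gray–Whittaker homogenization in 10% sucrose buffered with 5 mM Tris-HCl, pH 7.4. The 7000g pellet was resuspended and incubated with each nucleoside at 3 mM for 15 min at 37 °C, stopped by cold 10-fold dilution and washed twice. Internal nucleoside was extracted in acetonitrile–water (3:1) and measured by HPLC.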

Mus musculus [11] = test: In Vivo detection in Mice plasma after oral administration of 20 mg/kg detected in the form of AZT 5`-P after 4 hr; assay type: functional, organism-based; set-up: dose 20 mg/kg
Mus musculus [12] = test: In Vivo detection in Mice plasma after oral administration of 20 mg/kg detected in the form of AZT after 4 hr; assay type: functional, organism-based; set-up: dose 20 mg/kg
Mus musculus [13] = test: In Vivo detection of total AZT in Mice plasma after oral administration of 20 mg/kg after 2 hr; assay type: functional, organism-based; set-up: dose 20 mg/kg; in short: as §1
Mus musculus [14] = test: In Vivo detection in Mice plasma after oral administration of 20 mg/kg detected in the form of AZT after 2 hr; assay type: functional, organism-based; set-up: dose 20 mg/kg
Mus musculus [15] = test: In Vivo detection in Mice plasma after oral administration of 20 mg/kg detected in the form of AZT after 24 hr; assay type: functional, organism-based; set-up: dose 20 mg/kg
Mus musculus [16] = test: In Vivo detection in Mice plasma after oral administration of 20 mg/kg detected in the form of AZT after 0.5 hr; assay type: functional, organism-based; set-up: dose 20 mg/kg
Mus musculus [17] = test: In Vivo detection of total AZT in Mice plasma after oral administration of 20 mg/kg after 24 hr; assay type: functional, organism-based; set-up: dose 20 mg/kg; in short: as §1
Mus musculus [18] = test: In Vivo detection of total AZT in Mice plasma after oral administration of 20 mg/kg after 0.5 hr; assay type: functional, organism-based; set-up: dose 20 mg/kg; in short: as §1
Mus musculus [19] = test: In Vivo detection in Mice plasma after oral administration of 20 mg/kg detected in the form of AZT 5`-P after 48 hr; assay type: functional, organism-based; set-up: dose 20 mg/kg
Mus musculus [20] = test: In Vivo detection in Mice plasma after oral administration of 20 mg/kg detected in the form of AZT 5`-P after 2 hr; assay type: functional, organism-based; set-up: dose 20 mg/kg
Mus musculus [21] = test: In Vivo detection of total AZT in Mice plasma after oral administration of 20 mg/kg after 8 hr; assay type: functional, organism-based; set-up: dose 20 mg/kg; in short: as §1
Mus musculus [22] = test: In Vivo detection of total AZT in Mice plasma after oral administration of 20 mg/kg after 4 hr; assay type: functional, organism-based; set-up: dose 20 mg/kg; in short: as §1
Mus musculus [23] = species on record: Mus musculus; test: Concentration of external nucleoside in mouse brain; assay type: functional
In short: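 Male Swiss mice (6 weeks, 18–20 g) dosed by oral gavage in saline vehicle at 20 mg/kg AZT or molar equivalent (3 mM, 1.5 µmol/mouse). Brains taken 0.5–48 h post-dose, homogenized in acetonitrile–water 3:1, centrifuged, lyophilized and filtered. Analysed by column-switching C18 HPLC with diode-array detection against spiked standards and vehicle controls. Three mice per time point, triplicates; not recovery-corrected.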

Mus musculus [24] = species on record: Mus musculus; test: In Vitro detection by Gray and Whittaker method for the total internal nucleoside; assay type: functional; in short: as §2

SMILES: Cc1cn([C@H]2C[C@H](N=[N+]=[N-])[C@@H](CO)O2)c(=O)[nH]c1=O [ZIDOVUDINE]
- Plasma content (Mus musculus [1]): 43.2 nM ml-1
- Plasma content (Mus musculus [2]): 0 nM ml-1
- Plasma content (Mus musculus [3]): 0 nM ml-1
- Plasma content (Mus musculus [4]): 21.7 nM ml-1
- Plasma content (Mus musculus [5]): 15.7 nM ml-1
- Plasma content (Mus musculus [6]): 27.5 nM ml-1
- Plasma content (Mus musculus [7]): 0 nM ml-1
- Plasma content (Mus musculus [8]): 0 nM ml-1
- Plasma content (Mus musculus [9]): 0 nM ml-1
- Internalisation (Mus musculus [10]): 0.03%
- Plasma content (Mus musculus [11]): 0 nM ml-1
- Plasma content (Mus musculus [12]): 4.4 nM ml-1
- Plasma content (Mus musculus [13]): 19.1 nM ml-1
- Plasma content (Mus musculus [14]): 6 nM ml-1
- Plasma content (Mus musculus [15]): 0 nM ml-1
- Plasma content (Mus musculus [16]): 26.6 nM ml-1
- Plasma content (Mus musculus [17]): 0 nM ml-1
- Plasma content (Mus musculus [18]): 48.3 nM ml-1
- Plasma content (Mus musculus [19]): 0 nM ml-1
- Plasma content (Mus musculus [20]): 13.1 nM ml-1
- Plasma content (Mus musculus [21]): 0 nM ml-1
- Plasma content (Mus musculus [22]): 4.4 nM ml-1

SMILES: Cc1cn([C@H]2C[C@H](N=[N+]=[N-])[C@@H](COP(=O)(O)O)O2)c(=O)[nH]c1=O [AZIDOTHYMIDINE MONOPHOSPHATE]
- External nucleoside (Mus musculus [23]): 2000 nM/g
- Internalisation (Mus musculus [10]): 0.06%
- Brain content (Mus musculus [24]): 1.1 nM/g

From ChEMBL document CHEMBL1125520, “Improved brain delivery of AZT using a glycosyl phosphotriester prodrug” (1992)
